High-throughput results deposited in PubChem by several laboratories.
ADAM17 inh = ADAM17 inhibition, QFRET primary screen | P78536 | recombinant ADAM17, EDANS/DABCYL FRET peptide cleavage | inhibition, % at 6.95 µM | 370,000 tested, 0.83% active | AID 720648;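 active means inhibition above the mean of compounds lying between control limits plus 3 SD, set per campaign, cut at about 8.5% in these data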;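 further: 0% = DMSO-only wells as the low control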
FAS-TE inh = FAS thioesterase (human) inhibition | P49327 | recombinant FAS-TE, OMFH fluorogenic substrate, fluorescence endpoint | inhibition, % at 15 µM | 360,000 tested, 0.67% active;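 active means compounds whose normalised, plate-corrected inhibition of enzyme fluorescence in the single-dose primary screen is 50% or more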;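 further: 0% = DMSO with enzyme and 100% = substrate without enzyme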
ADAM10 inh = ADAM10 inhibition, QFRET primary screen. O14672. recombinant ADAM10, EDANS/DABCYL FRET peptide cleavage, 3 h. inhibition, % at 7 µM. 370,000 tested, 0.62% active. AID 720582;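 active means inhibition above a per-campaign cutoff equal to the mean of compounds falling between control-based bounds plus 3 SD, cut at about 20% in these data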;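 further: 0% = DMSO wells while the 100% control is not disclosed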
Target sequence (O14672 214-748 limits assumed): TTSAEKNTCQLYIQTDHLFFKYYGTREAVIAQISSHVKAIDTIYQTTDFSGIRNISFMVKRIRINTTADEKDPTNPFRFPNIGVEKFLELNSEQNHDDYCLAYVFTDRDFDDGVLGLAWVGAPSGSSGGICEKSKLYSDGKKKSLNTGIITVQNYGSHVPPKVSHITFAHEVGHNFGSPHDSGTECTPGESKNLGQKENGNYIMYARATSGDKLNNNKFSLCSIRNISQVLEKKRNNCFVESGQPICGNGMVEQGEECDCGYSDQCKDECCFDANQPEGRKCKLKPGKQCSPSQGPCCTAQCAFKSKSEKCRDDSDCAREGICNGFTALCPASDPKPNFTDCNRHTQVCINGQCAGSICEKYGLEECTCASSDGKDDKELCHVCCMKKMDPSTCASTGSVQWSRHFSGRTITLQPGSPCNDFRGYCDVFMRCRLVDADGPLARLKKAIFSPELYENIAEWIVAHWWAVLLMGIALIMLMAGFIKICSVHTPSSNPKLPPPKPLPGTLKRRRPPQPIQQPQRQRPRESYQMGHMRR
SENP1 FRET inh = SENP1 (human) catalytic domain inhibition; 360,000 tested, 0.21% active; inhibition, % at 10 µM; Q9P0U3; recombinant SENP1 catalytic domain, CyPet-SUMO1-YPet FRET cleavage;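 active means inhibition at least 30% at 10 µM, raw YFP signal under a set limit, fluorescence ratio 0.5 to 1.5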;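 further: 0% = enzyme with DMSO and 100% = no enzyme wells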
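System: Recombinant human SENP1 catalytic domain, His6-tagged | Incubation: Enzyme reaction for 50 min at room temperature, dark | Medium: Tris pH 8 with BME, BSA, NP40 and catalase | Also added: 25 nM SUMO1 FRET substrate | Compound: 10 µM single point, 0.5% DMSO | Measured by: FRET fluorescence in CFP and YFP emission channels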
ADAM10 counter = counter-screen for ADAM17 exosite inhibitors: inhibitors of human ADAM10. AID 743256. recombinant ADAM10, EDANS/DABCYL FRET peptide cleavage, 3 h. shares compounds with ADAM17 inh. inhibition, % at 6.95 µM. 2,900 tested, 47% active;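 active means mean inhibition over the triplicate runs exceeds the activity threshold set in the earlier primary screen, cut at about 20% in these data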;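 further: 0% = DMSO wells and 100% = marimastat wells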
ADAM17 confirm = human ADAM17 inhibition, confirmation; recombinant ADAM17, EDANS/DABCYL QFRET peptide cleavage; inhibition, % at 6.95 µM; shares compounds with ADAM17 inh; AID 743257; 2,900 tested, 65% active;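 active means mean inhibition across replicates above the hit cutoff set in the primary screen, cut at about 8.5% in these data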;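 further: 0% = DMSO wells and 100% = marimastat wells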
Active calls of the source: *; nt = not tested or not shown. Hits are enriched below; roughly 1.9% of the tested compounds scored in any of these assays.

SMILES	ADAM17 inh	FAS-TE inh	ADAM10 inh	SENP1 FRET inh	ADAM10 counter	ADAM17 confirm
O=C(c1ccco1)N1CCN(c2nc(C3CC3)nc3c2nnn3Cc2ccccc2Cl)CC1	11*	13	13	2	19	8
COc1ccc(N2CCN(CCCNC(=O)CCc3cccc(Cl)c3)CC2)cc1	2	nt	-2	nt	nt	nt
O=S(=O)(NCCc1csc(-c2ccc(C(F)(F)F)cc2)n1)c1ccc2c(c1)OCCO2	9.3*	17	-3	1	8	10*
COc1cc(OC)cc(C(=O)NC2CCN(CC(=O)Nc3cccc4ccccc34)CC2)c1	12*	6	12	0	-5	2
CC[C@]12c3[nH]c4ccccc4c3CCN1C(=O)C(CC(=O)NCCCN(C)C)C[C@@H]2C(=O)N1CCN(C(=O)C2CC2)CC1 (some centres not stated)	-4	-5	-7	1	nt	nt
O=S(=O)(NC1CCCCC1Oc1ccccc1)c1ccc(Cl)cc1 (configuration not stated)	1	25	8	1	nt	nt
O=C(C[C@H]1C/C=C\CC[C@@H](Cc2ccc(F)cc2)C(=O)O[C@@H](c2ccccc2)CNC1=O)N[C@H](CO)Cc1ccccc1	13*	-6	7	2	17	12*
Cc1sc2nc(SCC(=O)OC(C)C)n(C)c(=O)c2c1C	15*	12	-5	4	-6	-1
CCc1ccc(CCNC(=O)OC2CC3CC2[C@H]2CCCCN2[C@H]3C)cc1 (some centres not stated)	-1	nt	-6	nt	nt	nt
Cc1cccc(/C=N/n2c(-c3ccncc3)n[nH]c2=S)c1	11*	-4	10	2	12	4
COc1ccc(N2CCN(C(=O)CN(c3cccc(Br)c3)S(C)(=O)=O)CC2)cc1	14*	0	8	2	4	-1
COc1ccc(-c2cc(-c3nnc(SCC(=O)Nc4ccccc4-c4ccccc4)n3N)[nH]n2)cc1	2	nt	6	nt	nt	nt
O=C(CN1CCc2onc(-c3cccc(-n4cc(CO)nn4)c3)c2C1=O)N1CCOCC1	1	nt	-3	nt	nt	nt
CC(=O)Nc1ccc(C=NNc2ccc([N+](=O)[O-])cc2S(=O)(=O)Nc2ccccc2C(=O)O)cc1	3	42	-2	-19	nt	nt
O=C(CSc1nnc(-c2ccccc2)n1-c1ccccc1)NN=C/C=C\c1ccccc1[N+](=O)[O-]	8.8*	nt	14	nt	30*	16*
CC(=O)Oc1ccc([N+](=O)[O-])cc1N1C(=O)c2ccccc2C1=O	9.8*	-8	6	3	23*	13*
O=C(NCc1ccc(Cl)c(Cl)c1)c1cc(C2CCCCN2C(=O)C2CCCCC2)on1 (configuration not stated)	10*	19	17	1	8	8
CCOc1cc2c3c(c1)C1(C(=O)N3C(C)(C)C=C2C)C(C#N)=C(N)Oc2cc(O)ccc21 (configuration not stated)	9.0*	16	5	-7	9	12*
O=C(c1ccccc1F)N1CCN(S(=O)(=O)c2ccc(S(=O)(=O)N3CCCCC3)cc2)CC1	8.8*	-3	7	1	-13	-4
O=C(Nc1ccccc1)C1=C[C@@H](C2CCCCC2)C[C@@H](OCc2ccc(CO)cc2)O1	8.7*	22	18	1	19	13*
C=CCc1cccc(CNc2cnc3ccccc3c2)c1O	-114	6	-331	-3	nt	nt
COc1ccc(-c2noc(CCC(=O)N3CCN(c4cccc(C)c4C)CC3)n2)cc1	9.3*	26	9	1	27*	16*
O=C(c1ccc(COc2ccccc2Br)o1)N1CCN(c2ccccn2)CC1	6	25	10	1	nt	nt
O=S(=O)(c1ccccc1)N1CCN(S(=O)(=O)c2ccc3c(c2)OCCO3)CC1	-2	nt	1	nt	nt	nt
CCN(CC)C(=O)C1CCCN(Cc2ccc3ccccc3c2)C1 (configuration not stated)	-1	-2	14	-1	nt	nt
SMILES	ADAM17 inh	FAS-TE inh	ADAM10 inh	SENP1 FRET inh	ADAM10 counter	ADAM17 confirm
COC(=O)[C@]12C[C@H](CC(=O)N3CCCCC3)C(=O)N(CCC3=CCCCC3)C1=C[C@H](C1CCCC1)O[C@@H]2C	-8	nt	-11	nt	nt	nt
S=c1[nH]nc(-c2ccncc2)n1/N=C/c1ccccc1	3	-10	1	2	nt	nt
Cc1ccccc1C(=O)c1c[nH]c(C(=O)NCC2CCCO2)c1 (configuration not stated)	9.2*	-4	9	2	-10	1
Cc1ccc(-n2c(SCC(=O)NN=Cc3c[nH]c4ccccc34)nnc2-c2ccccc2)cc1	1	nt	11	nt	nt	nt
COc1ccc(C2c3c(-c4ccccc4O)n[nH]c3C(=O)N2CCc2ccc(OC)c(OC)c2)cc1 (configuration not stated)	12*	-136	24*	-1	23*	15*
CCn1c(Cc2cccs2)nnc1SCC(=O)Nc1cccc2ccccc12	-2	nt	-6	nt	nt	nt
O=C1Nc2ccccc2C12OCC(COc1ccc(Cl)cc1)O2 (configuration not stated)	11*	3	16	2	8	6
Cc1c(Cl)cccc1Nc1nc(N)nc(CSc2ncccn2)n1	4	-2	9	1	nt	nt
Cc1ccccc1NC(=O)N(C)[C@H]1C[C@H]2c3[nH]c4c(-c5ccccc5)cccc4c3CCN2C[C@H]1[C@H](C)O	-5	nt	-43	nt	nt	nt
Clc1ccc2[nH]cc(-c3nnnn3-c3ccccc3)c2c1	8.9*	4	16	1	29*	16*
CCN(CC)C(=O)C1CC(=O)N(c2ccc(F)c(Cl)c2)C1 (configuration not stated)	9.5*	-1	7	1	-5	-1
CC(C)n1cc(NC(=O)C2CC(c3cccc(Br)c3)=NO2)cn1 (configuration not stated)	9.0*	-4	13	1	-5	-3
COc1cccc(C(C)(O)c2nc(-c3csc4ccccc34)cs2)c1 (configuration not stated)	9.5*	19	12	0	33*	16*
O=C(NCCc1c[nH]c2ccccc12)OCc1cn(Cc2ccc(F)cc2F)nn1	1	nt	5	nt	nt	nt
CS(=O)(=O)N1CCN(c2ccc(NC(=O)C(c3ccccc3)c3ccccc3)cc2)CC1	13*	12	17	4	6	3
CC(C)=CC(=O)NCC1CCN(C(=O)C(=O)c2cc3ccccc3o2)CC1	-1	nt	-1	nt	nt	nt
O=C(CSc1nnc(-c2cccnc2)n1Cc1ccco1)Nc1ccc(F)cc1Cl	-10	nt	-12	nt	nt	nt
CC(C)[C@@H](CO)N1Cc2nnn(Cc3ccccc3)c2-c2ccccc2S1(=O)=O	-2	nt	-5	nt	nt	nt
CC#CCN1c2ccccc2[C@]23C[C@@H](C(=O)OC)N(C(=O)OCC)C2=NC(C(=O)OC)=C(C(=O)OC)[C@H]13	1	-8	3	3	nt	nt
CC(C)(C)C(=O)OC12CCCN(C1)/C(=C/c1cccc(Cl)c1)C2 (configuration not stated)	3	nt	3	nt	nt	nt
